{"source": "ChEMBL document CHEMBL4229410", "about": "“Facile construction of fused benzimidazole-isoquinolinones that induce cell-cycle arrest and apoptosis in colorectal cancer cells” (Bioorg Med Chem, 2018)", "key": {"SW-620 [1]": {"system": "SW-620", "test": "Inhibition of colony formation in human SW620 cells assessed as reduction in colony size at 25 to 75 uM treated for 48 hrs followed by compound washout and measured after 14 hrs by crystal violet staining based assay", "format": "functional, cell-based"}, "HT-29 [2]": {"system": "HT-29", "test": "Cell cycle arrest in human HT-29 cells assessed as accumulation at S-phase at 50 uM after 48 hrs by propidium iodide staining based flow cytometry (reference value: 37.82%)", "format": "functional"}, "[3]": {"target": "Epidermal growth factor receptor (Homo sapiens, UniProt P00533)", "test": "Inhibition of partial length human EGFR (R669 to V1011 residues) expressed in bacterial expression system assessed as residual activity at 5 uM by KINOMEscan assay relative to control"}, "[4]": {"target": "High affinity nerve growth factor receptor (Homo sapiens, UniProt P04629)", "test": "Binding affinity to human TRKA (G475 to G790 residues) expressed in mammalian expression system by KINOMEscan assay"}, "[5]": {"target": "Serine/threonine-protein kinase PLK4 (Homo sapiens, UniProt O00444)", "sequence (O00444 whole entry, the tested form may be a part)": "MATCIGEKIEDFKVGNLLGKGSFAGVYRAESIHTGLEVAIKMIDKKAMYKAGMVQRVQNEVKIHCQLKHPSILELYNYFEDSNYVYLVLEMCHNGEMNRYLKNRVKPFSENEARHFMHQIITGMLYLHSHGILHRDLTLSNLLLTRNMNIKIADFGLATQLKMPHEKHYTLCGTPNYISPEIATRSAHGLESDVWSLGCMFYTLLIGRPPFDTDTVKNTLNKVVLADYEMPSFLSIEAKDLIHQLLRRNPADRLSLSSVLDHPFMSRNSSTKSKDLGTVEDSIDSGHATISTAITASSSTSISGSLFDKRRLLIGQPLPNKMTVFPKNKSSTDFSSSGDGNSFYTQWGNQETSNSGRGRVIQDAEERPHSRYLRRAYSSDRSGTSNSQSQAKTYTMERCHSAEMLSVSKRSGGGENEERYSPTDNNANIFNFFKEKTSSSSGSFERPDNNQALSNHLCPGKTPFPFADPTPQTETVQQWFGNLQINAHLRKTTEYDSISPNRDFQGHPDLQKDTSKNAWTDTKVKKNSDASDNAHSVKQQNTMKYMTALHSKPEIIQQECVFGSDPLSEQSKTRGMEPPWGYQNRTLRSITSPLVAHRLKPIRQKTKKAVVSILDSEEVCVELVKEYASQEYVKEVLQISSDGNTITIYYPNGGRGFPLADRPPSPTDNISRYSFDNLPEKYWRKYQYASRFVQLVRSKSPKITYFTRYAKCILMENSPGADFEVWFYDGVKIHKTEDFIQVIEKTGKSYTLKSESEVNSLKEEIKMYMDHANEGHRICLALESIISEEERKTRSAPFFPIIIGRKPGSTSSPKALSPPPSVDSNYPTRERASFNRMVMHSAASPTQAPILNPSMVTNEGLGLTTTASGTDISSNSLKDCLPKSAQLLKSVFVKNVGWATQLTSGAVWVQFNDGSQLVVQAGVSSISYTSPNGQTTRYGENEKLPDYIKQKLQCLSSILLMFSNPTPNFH", "test": "Binding affinity to partial length human PLK4 (M1 to S273 residues) expressed in mammalian expression system by KINOMEscan assay"}, "[6]": {"target": "Cyclin-dependent kinase 9 (Homo sapiens, UniProt P50750)", "test": "Inhibition of full length human CDK9 (M1 to F372 residues) expressed in bacterial expression system assessed as residual activity at 5 uM by KINOMEscan assay relative to control"}, "[7]": {"target": "Mitogen-activated protein kinase 14 (Homo sapiens, UniProt Q16539)", "test": "Binding affinity to full length human p38alpha (M1 to S360 residues) expressed in bacterial expression system by KINOMEscan assay"}, "[8]": {"system": "Epidermal growth factor receptor (Homo sapiens), P00533 [L858R]", "test": "Inhibition of partial length human EGFR (R669 to V1011 residues) L858R mutant expressed in bacterial expression system assessed as residual activity at 5 uM by KINOMEscan assay relative to control"}, "HT-29 [9]": {"system": "HT-29", "test": "Growth inhibition of human HT-29 cells by MTT assay", "format": "functional", "in_short": "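MTT viability assay: 3×10³ cells/well were pre-incubated for 24 h, then exposed to 0, 12.5, 25, 50, 100 or 200 μM for 12, 24, 48 or 72 h. MTT was added at 0.5 mg/mL final for 4 h, formazan dissolved in DMSO, and absorbance read at 570 nm. GI₅₀ was taken from growth-inhibition curves; mean ± SD of three independent experiments, each in sextuplicate.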"}, "SW-620 [10]": {"system": "SW-620", "test": "Induction of apoptosis in human SW620 cells assessed as necrotic cells at 25 uM after 48 hrs by Annexin-V-FITC/propidium iodide staining based flow cytometry (reference value: 0.9%)", "format": "functional"}, "[11]": {"target": "Platelet-derived growth factor receptor alpha (Homo sapiens, UniProt P16234)", "sequence (P16234 whole entry, the tested form may be a part)": "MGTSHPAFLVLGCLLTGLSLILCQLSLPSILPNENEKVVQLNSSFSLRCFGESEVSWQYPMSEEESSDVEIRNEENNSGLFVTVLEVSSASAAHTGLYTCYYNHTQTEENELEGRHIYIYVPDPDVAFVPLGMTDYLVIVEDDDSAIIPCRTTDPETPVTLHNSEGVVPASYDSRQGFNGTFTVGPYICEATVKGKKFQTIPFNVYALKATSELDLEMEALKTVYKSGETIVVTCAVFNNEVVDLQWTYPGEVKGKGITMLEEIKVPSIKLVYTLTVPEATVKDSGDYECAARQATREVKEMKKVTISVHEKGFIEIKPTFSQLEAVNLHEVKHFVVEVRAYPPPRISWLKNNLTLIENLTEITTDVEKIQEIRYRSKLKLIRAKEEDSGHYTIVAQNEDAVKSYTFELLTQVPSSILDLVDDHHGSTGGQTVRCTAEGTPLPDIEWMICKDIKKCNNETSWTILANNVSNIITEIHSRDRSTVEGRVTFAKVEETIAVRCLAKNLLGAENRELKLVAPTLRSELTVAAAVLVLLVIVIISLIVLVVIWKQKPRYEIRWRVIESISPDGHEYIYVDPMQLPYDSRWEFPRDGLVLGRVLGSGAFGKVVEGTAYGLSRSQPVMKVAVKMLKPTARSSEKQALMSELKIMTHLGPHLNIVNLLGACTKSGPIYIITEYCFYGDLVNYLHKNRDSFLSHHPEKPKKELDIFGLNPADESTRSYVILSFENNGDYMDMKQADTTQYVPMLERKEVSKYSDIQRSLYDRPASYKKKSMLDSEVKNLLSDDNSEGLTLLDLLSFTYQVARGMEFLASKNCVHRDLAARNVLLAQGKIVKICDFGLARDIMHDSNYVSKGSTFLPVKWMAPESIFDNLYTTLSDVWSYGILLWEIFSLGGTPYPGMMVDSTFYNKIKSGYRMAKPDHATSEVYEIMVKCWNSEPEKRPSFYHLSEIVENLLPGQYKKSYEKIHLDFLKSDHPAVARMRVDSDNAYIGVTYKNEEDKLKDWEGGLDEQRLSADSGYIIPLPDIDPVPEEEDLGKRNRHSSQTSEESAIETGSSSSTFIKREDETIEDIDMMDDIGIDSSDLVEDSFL", "test": "Binding affinity to human PDGFRA (V575 to D1002 residues) expressed in mammalian expression system by KINOMEscan assay"}, "Focal adhesion kinase 1": {"target": "Focal adhesion kinase 1 (Homo sapiens, UniProt Q05397)", "test": "Binding affinity to human FAK (D402 to R696 residues) expressed in bacterial expression system by KINOMEscan assay"}, "Insulin receptor": {"target": "Insulin receptor (Homo sapiens, UniProt P06213)", "sequence (P06213 28-758 limits assumed)": "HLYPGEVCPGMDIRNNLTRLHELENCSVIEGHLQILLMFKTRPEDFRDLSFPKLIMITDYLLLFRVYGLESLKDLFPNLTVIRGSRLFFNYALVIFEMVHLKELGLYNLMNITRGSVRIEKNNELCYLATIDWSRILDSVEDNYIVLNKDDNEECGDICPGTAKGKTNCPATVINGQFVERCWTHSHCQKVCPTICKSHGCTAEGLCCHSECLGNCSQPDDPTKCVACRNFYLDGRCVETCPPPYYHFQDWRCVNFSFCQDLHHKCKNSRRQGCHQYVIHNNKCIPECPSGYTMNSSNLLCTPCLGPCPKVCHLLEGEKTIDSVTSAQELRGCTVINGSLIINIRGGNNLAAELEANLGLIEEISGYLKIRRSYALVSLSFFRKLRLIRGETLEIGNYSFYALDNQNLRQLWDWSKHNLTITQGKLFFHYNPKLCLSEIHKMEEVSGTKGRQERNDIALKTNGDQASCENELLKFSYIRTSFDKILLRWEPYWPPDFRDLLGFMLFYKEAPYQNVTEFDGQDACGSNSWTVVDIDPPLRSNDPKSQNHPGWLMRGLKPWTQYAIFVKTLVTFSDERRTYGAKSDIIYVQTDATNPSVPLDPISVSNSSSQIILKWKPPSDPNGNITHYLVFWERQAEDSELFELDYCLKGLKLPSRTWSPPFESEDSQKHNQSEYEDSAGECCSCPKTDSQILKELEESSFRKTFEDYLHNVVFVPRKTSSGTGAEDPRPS", "sequence (P06213 763-1382 limits assumed)": "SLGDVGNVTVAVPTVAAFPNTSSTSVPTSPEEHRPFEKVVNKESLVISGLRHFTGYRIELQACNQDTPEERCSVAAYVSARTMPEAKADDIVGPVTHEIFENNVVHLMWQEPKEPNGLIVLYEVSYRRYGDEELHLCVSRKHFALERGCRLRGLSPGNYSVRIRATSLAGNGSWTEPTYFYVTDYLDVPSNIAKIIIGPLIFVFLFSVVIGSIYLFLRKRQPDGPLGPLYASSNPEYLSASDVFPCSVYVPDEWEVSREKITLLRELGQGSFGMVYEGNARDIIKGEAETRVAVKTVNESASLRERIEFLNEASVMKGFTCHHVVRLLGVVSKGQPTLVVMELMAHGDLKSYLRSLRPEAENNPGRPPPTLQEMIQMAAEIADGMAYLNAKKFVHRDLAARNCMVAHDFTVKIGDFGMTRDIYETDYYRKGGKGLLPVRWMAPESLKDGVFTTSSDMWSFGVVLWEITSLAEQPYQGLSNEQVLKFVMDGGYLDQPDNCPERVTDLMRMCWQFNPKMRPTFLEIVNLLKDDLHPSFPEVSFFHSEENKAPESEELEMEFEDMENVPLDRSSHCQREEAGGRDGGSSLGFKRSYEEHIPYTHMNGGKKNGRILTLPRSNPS", "test": "Binding affinity to human INSR (P997 to E1318 residues) expressed in mammalian expression system by KINOMEscan assay"}, "SW-620 [12]": {"system": "SW-620", "test": "Induction of apoptosis in human SW620 cells assessed as live cells at 75 uM after 48 hrs by Annexin-V-FITC/propidium iodide staining based flow cytometry (reference value: 97.5%)", "format": "functional"}, "Ephrin type-A receptor 2": {"target": "Ephrin type-A receptor 2 (Homo sapiens, UniProt P29317)", "test": "Binding affinity to human EPHA2 (T593 to V891 residues) expressed in bacterial expression system by KINOMEscan assay"}, "[13]": {"target": "Casein kinase I isoform delta (Homo sapiens, UniProt P48730)", "sequence (P48730 whole entry, the tested form may be a part, canonical isoform)": "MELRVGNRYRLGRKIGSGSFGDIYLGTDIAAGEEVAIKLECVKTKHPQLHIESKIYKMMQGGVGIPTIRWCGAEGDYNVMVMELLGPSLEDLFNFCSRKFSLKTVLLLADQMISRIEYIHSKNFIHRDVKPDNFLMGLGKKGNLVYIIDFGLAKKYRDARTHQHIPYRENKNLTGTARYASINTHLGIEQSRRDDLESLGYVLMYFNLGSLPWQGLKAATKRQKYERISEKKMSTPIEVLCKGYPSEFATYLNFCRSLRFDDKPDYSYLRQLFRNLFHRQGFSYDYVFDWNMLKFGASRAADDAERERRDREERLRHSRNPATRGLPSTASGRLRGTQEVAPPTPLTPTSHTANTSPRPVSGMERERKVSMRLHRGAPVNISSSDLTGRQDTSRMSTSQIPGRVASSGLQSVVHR", "test": "Binding affinity to full length human CSNK1D (M1 to K409 residues) expressed in bacterial expression system by KINOMEscan assay"}, "HT-29 [14]": {"system": "HT-29", "test": "Induction of apoptosis in human HT-29 cells after 48 hrs by Annexin-V-FITC/propidium iodide staining based flow cytometry", "format": "functional, cell-based"}, "[15]": {"target": "Tyrosine-protein kinase receptor UFO (Homo sapiens, UniProt P30530)", "test": "Binding affinity to human AXL (R497 to Y821 residues) expressed in bacterial expression system by KINOMEscan assay"}, "[16]": {"target": "Fibroblast growth factor receptor 2 (Homo sapiens, UniProt P21802)", "test": "Inhibition of partial length human FGFR2 (D457 to E769 residues) expressed in bacterial expression system assessed as residual activity at 5 uM by KINOMEscan assay relative to control"}, "HT-29 [17]": {"system": "HT-29", "test": "Cell cycle arrest in human HT-29 cells assessed as accumulation at G1-phase at 75 uM after 48 hrs by propidium iodide staining based flow cytometry (reference value: 41.86%)", "format": "functional"}, "HT-29 [18]": {"system": "HT-29", "test": "Antiproliferative activity against human HT-29 cells after 48 hrs by BrdU/DAPI staining based immunofluorescence assay", "format": "functional, cell-based", "in_short": "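Cells seeded at 20,000 per well after reaching 80% confluence; exposed 48 h to 0, 25, 50, 75 μM, then 10 μM BrdU for 2 h. Paraformaldehyde fixation, 2 M HCl 30 min, 10% goat serum block, anti-BrdU primary overnight at 4 °C, secondary 120 min at room temperature, DAPI 300 nM. Fluorescence microscopy; percent BrdU-positive nuclei, mean ± SD of three independent experiments.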"}, "[19]": {"target": "Serine/threonine-protein kinase PAK 1 (Homo sapiens, UniProt Q13153)", "sequence (Q13153 whole entry, the tested form may be a part)": "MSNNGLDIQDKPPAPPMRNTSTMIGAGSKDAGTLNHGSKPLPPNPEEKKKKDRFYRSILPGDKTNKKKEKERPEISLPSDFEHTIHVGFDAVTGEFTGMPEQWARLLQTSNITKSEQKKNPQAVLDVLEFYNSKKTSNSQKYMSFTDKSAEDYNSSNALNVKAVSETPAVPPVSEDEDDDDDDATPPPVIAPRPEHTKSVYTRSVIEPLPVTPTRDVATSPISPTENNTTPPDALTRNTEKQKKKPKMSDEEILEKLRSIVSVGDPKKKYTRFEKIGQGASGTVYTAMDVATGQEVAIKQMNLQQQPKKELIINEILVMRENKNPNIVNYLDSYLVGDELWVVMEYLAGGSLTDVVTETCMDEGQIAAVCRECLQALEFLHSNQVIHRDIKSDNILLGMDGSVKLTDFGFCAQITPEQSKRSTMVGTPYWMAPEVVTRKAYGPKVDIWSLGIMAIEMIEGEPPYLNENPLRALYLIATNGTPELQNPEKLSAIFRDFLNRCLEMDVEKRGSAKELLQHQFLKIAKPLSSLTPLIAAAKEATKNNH", "test": "Inhibition of human PAK1 (S149 to H545 residues) expressed in bacterial expression system assessed as residual activity at 5 uM by KINOMEscan assay relative to control"}, "[20]": {"target": "Receptor-type tyrosine-protein kinase FLT3 (Homo sapiens, UniProt P36888)", "test": "Binding affinity to human FLT3 (V592 to Y969 residues) expressed in bacterial expression system by KINOMEscan assay"}, "[21]": {"target": "Mitogen-activated protein kinase kinase kinase 4 (Homo sapiens, UniProt Q9Y6R4)", "test": "Inhibition of human MAP3K4 (G1319 to E1608 residues) expressed in bacterial expression system assessed as residual activity at 5 uM by KINOMEscan assay relative to control"}, "[22]": {"target": "Testis-specific serine/threonine-protein kinase 1 (Homo sapiens) (UniProt Q9BXA7)", "test": "Inhibition of full length human TSSK1B (M1 to Q367 residues) expressed in bacterial expression system assessed as residual activity at 5 uM by KINOMEscan assay relative to control"}, "[23]": {"target": "Cyclin-dependent kinase 2 (Homo sapiens, UniProt P24941)", "test": "Binding affinity to full length human CDK2 (M1 to L298 residues) expressed in bacterial expression system by KINOMEscan assay"}, "Aurora kinase B": {"target": "Aurora kinase B (Homo sapiens, UniProt Q96GD4)", "sequence (Q96GD4 whole entry, the tested form may be a part)": "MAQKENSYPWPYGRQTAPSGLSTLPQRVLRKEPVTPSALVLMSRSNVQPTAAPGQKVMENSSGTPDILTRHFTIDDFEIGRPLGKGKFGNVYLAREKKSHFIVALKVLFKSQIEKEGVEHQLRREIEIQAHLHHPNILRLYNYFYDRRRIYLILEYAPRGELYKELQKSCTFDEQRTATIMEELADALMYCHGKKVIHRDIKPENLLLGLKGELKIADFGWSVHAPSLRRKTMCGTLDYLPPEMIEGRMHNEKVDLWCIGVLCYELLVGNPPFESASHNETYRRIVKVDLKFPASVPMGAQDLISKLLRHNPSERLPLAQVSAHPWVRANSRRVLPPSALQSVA", "test": "Inhibition of human AURKB (D25 to A303 residues) expressed in mammalian expression system assessed as residual activity at 5 uM by KINOMEscan assay relative to control"}, "[24]": {"target": "Tyrosine-protein kinase ABL1 (Homo sapiens, UniProt P00519, T315I)", "test": "Binding affinity to human phosphorylated ABL1 T315I mutant (S229 to K512 residues) expressed in mammalian expression system by KINOMEscan assay"}}, "note": "Activity calls are given as the source filed them. No cut-off for these calls is given here."}
{"compound": "CC(C)CN(C(=O)c1cccnc1)c1c2ccccc2c(=O)n2c1[nH]c1ccccc12", "values": [{"measurement": "inhibition", "setting": "SW-620 [1]", "value": "Active"}, {"measurement": "Activity", "setting": "HT-29 [2]", "value": 35.86, "unit": "%"}, {"measurement": "Activity", "setting": "[3]", "value": 100, "unit": "%"}, {"measurement": "Kd", "setting": "[4]", "value": "≥ 5", "unit": "µM"}, {"measurement": "Kd", "setting": "[5]", "value": "≥ 5", "unit": "µM"}, {"measurement": "Activity", "setting": "[6]", "value": 87, "unit": "%"}, {"measurement": "Kd", "setting": "[7]", "value": "≥ 5", "unit": "µM"}, {"measurement": "Activity", "setting": "[8]", "value": 92, "unit": "%"}, {"measurement": "GI50", "setting": "HT-29 [9]", "value": 24.1, "unit": "µM"}, {"measurement": "Activity", "setting": "SW-620 [10]", "value": 3.1, "unit": "%"}, {"measurement": "Kd", "setting": "[11]", "value": "≥ 5", "unit": "µM"}, {"measurement": "Kd", "setting": "Focal adhesion kinase 1", "value": "≥ 5", "unit": "µM"}, {"measurement": "Kd", "setting": "Insulin receptor", "value": "≥ 5", "unit": "µM"}, {"measurement": "Activity", "setting": "SW-620 [12]", "value": 76.7, "unit": "%"}, {"measurement": "Kd", "setting": "Ephrin type-A receptor 2", "value": "≥ 5", "unit": "µM"}, {"measurement": "Kd", "setting": "[13]", "value": "≥ 5", "unit": "µM"}, {"measurement": "Activity", "setting": "HT-29 [14]", "value": "Dose-dependent effect"}, {"measurement": "Kd", "setting": "[15]", "value": "≥ 5", "unit": "µM"}, {"measurement": "Activity", "setting": "[16]", "value": 76, "unit": "%"}, {"measurement": "Activity", "setting": "HT-29 [17]", "value": 43.36, "unit": "%"}, {"measurement": "Activity", "setting": "HT-29 [18]", "value": "Dose-dependent effect"}, {"measurement": "Activity", "setting": "[19]", "value": 100, "unit": "%"}, {"measurement": "Kd", "setting": "[20]", "value": "≥ 5", "unit": "µM"}, {"measurement": "Activity", "setting": "[21]", "value": 91, "unit": "%"}, {"measurement": "Activity", "setting": "[22]", "value": 92, "unit": "%"}, {"measurement": "Kd", "setting": "[23]", "value": "≥ 5", "unit": "µM"}, {"measurement": "Activity", "setting": "Aurora kinase B", "value": 92, "unit": "%"}, {"measurement": "Kd", "setting": "[24]", "value": "≥ 5", "unit": "µM"}]}
